Experimental findings from ChEMBL document CHEMBL3525997, “Debrisoquine metabolism and CYP2D expression in marmoset liver microsomes” (Drug Metab Dispos, 2012) are described below.

Holding throughout (type): ADME, Callithrix jacchus
Data set [1] is described as follows: Drug metabolism in marmoset liver microsomes treated with [14C]debrisoquine at 500 uM after 180 mins by NMR analysis. The note with it: 3 h. In a few lines:
(§1)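 Large-scale incubation to generate metabolites for structural identification. Pooled marmoset liver microsomal protein 4 mg/ml (batch 1), 6 mM NADPH, 50 mM Tris-HCl pH 7.69, total 35 ml. Reaction started with [14C]debrisoquine to a final concentration of 500 µM and incubated for 180 min.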
In general terms: Microsomes from liver hold many membrane-bound enzymes, among them those of drug oxidation.

Data set [2] in a line: Drug metabolism in marmoset liver microsomes assessed as 4-hydroxydebrisoquine formation at 500 uM after 180 mins by NMR analysis. The note with it: 3 h. In a few lines: as §1
Data set [3] is described as follows: Drug metabolism in marmoset liver microsomes assessed as 8-hydroxydebrisoquine formation at 500 uM after 180 mins by NMR analysis. The note with it: 3 h. In a few lines:
as §1

Data set [4] can be described thus: Drug metabolism in marmoset liver microsomes assessed as 6-hydroxydebrisoquine formation at 500 uM after 180 mins by NMR analysis. The note with it: 3 h. In a few lines: as §1
The nature of data set [5]: Drug metabolism in marmoset liver microsomes assessed as 7-hydroxydebrisoquine formation at 500 uM after 180 mins by NMR analysis. The note with it: 3 h. In a few lines:
as §1

Data set [6] is described as follows: Drug metabolism in marmoset liver microsomes assessed as 6,7-hydroxydebrisoquine formation at 500 uM after 180 mins by NMR analysis. The note with it: 3 h. In a few lines:
as §1

Data set [7] in a line: Drug metabolism in marmoset liver microsomes assessed as 5-hydroxydebrisoquine formation at 500 uM after 180 mins by NMR analysis. The note with it: 3 h. In a few lines: as §1
Data set [8] in a line: Drug metabolism in marmoset liver microsomes treated with [14C]debrisoquine at 500 uM after 120 mins by radio-HPLC chromatography. The note with it: 2 h. In a few lines: (§2)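 Pooled male marmoset liver microsomes (5 mg/ml, batch 1) incubated with [14C]debrisoquine 500 µM, NADPH 6 mM, Tris-HCl 50 mM pH 7.69, 37°C, 120 min. Protein precipitated, supernatant injected on C18 reversed-phase HPLC with 10 mM TFA/acetonitrile linear gradient over 40 min. Detection by UV at 211 nm, radioactivity flow detector, and ESI+ LC-MS/MS with product ion spectra.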

Data set [9] can be described thus: Drug metabolism in marmoset liver microsomes treated with [14C]debrisoquine at 500 uM after 120 mins by LC/MS/MS analysis. The note with it: 2 h. In a few lines: as §2
Data set [10] can be described thus: Drug metabolism in marmoset liver microsomes assessed as 4-hydroxydebrisoquine formation at 500 uM after 120 mins by radio-HPLC chromatography. The note with it: 2 h. In a few lines:
as §2

Data set [11] is described as follows: Drug metabolism in marmoset liver microsomes assessed as metabolite MF-3 formation at 500 uM after 120 mins by radio-HPLC chromatography. The note with it: 2 h. In a few lines: as §2
Data set [12] in a line: Drug metabolism in marmoset liver microsomes assessed as metabolite MF-3 formation at 500 uM after 120 mins by LC/MS/MS analysis. The note with it: 2 h. In a few lines: as §2
Data set [13] is described as follows: Drug metabolism in marmoset liver microsomes assessed as metabolite MF-1 formation at 500 uM after 120 mins by LC/MS/MS analysis. The note with it: 2 h. In a few lines: as §2
Data set [14] can be described thus: Drug metabolism in marmoset liver microsomes assessed as 4-hydroxydebrisoquine formation at 500 uM after 120 mins by LC/MS/MS analysis. The note with it: 2 h. In a few lines: as §2
The nature of data set [15]: Drug metabolism in marmoset liver microsomes assessed as metabolite MF-1 formation at 500 uM after 120 mins by radio-HPLC chromatography. The note with it: 2 h. In a few lines:
as §2

In the case of `N=C(N)N1CCc2cc(O)c(O)cc2C1`, the Drug metabolism result in data set [1] is reported as “metabolite_detected”.

`N=C(N)N1CCc2ccccc2C1.O=S(=O)(O)O`: the Drug metabolism result in data set [2], in data set [3], in data set [4], in data set [5], in data set [6] and in data set [7] was “metabolite_detected” throughout.

For `N=C(N)N1CCc2cc(O)ccc2C1`, in [1], the Drug metabolism result was “metabolite_detected”.

Turning to `N=C(N)N1CCc2c(O)cccc2C1`, in data set [1], the Drug metabolism result is recorded as “metabolite_detected”.

On to `N=C(N)N1CCc2ccc(O)cc2C1`, for which the Drug metabolism entry in data set [1] is recorded as “metabolite_detected”.

As to `N=C(N)N1Cc2ccccc2C(O)C1` (stereo not given), the Drug metabolism result in [8], in data set [9] and in [1] was “metabolite_detected” each time.

`N=C(N)N1CCc2cccc(O)c2C1`: the Drug metabolism entry in data set [1] is listed as “metabolite_detected”.

In the case of `N=[14C](N)N1CCc2ccccc2C1`, the Drug metabolism entry in [10], in data set [11], in data set [12], in data set [13], in data set [14] and in [15] was “metabolite_detected” each time.
